Reference: ChEMBL document CHEMBL3804796, “Discovery of Novel 3,3-Disubstituted Piperidines as Orally Bioavailable, Potent, and Efficacious HDM2-p53 Inhibitors” (ACS Med Chem Lett, 2016)
≈ marks a conversion by molar mass, not a printed value. Calls of active or inactive are those of the source. No cut-off for these calls is given here.

Experiments:
[1] = tested on: A2780; test: Antiproliferative activity against human A2780 cells expressing wild type p53 after 72 hrs by CellTitre-Glo assay; type: functional, cell-based
In short: (§1)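 Cell lines exposed to compound for 72 h; viability read by CellTiter-Glo and IC50 derived. p53 coding-region mutation status of each line established by direct sequencing.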

[2] = Solubility of compound in pH 7.4 phosphate buffer; type: physicochemical
[3] = Antiproliferative activity against p53 null human H1299 cells after 72 hrs by CellTitre-Glo assay; type: functional, cell-based; details: NCI-H1299, 72 h
In short: (§2)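 Cancer cell lines of known p53 coding-region status (checked by direct sequencing) were exposed to the compound for 72 h. Viability was read with CellTiter-Glo, and the IC50 was taken from these readings.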

[4] = tested on: MOLT-4; test: Antiproliferative activity against human MOLT4 cells expressing wild type p53 after 72 hrs by CellTitre-Glo assay; type: functional, cell-based; in short: as §1
[5] = tested on: Mus musculus; test: Toxicity in nude mouse xenografted with human SJSA1 cells assessed as body weight loss at 50 to 200 mg/kg, po qd administered with cycle of 3 days on, 4 days off for 30 days; type: organism-based, SJSA-1; details: in vivo
In short: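 Nude mice bearing SJSA-1 osteosarcoma xenografts, n = 5 per group. Dosing was oral in 20% HPBCD, either continuous daily at 100 and 200 mpk or intermittent (daily for 3 days on, 4 days off). Body weight was compared against a vehicle-control group.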

[6] = Antitumor activity against human SJSA1 cells xenografted in nude mouse assessed as tumor growth inhibition at 200 mg/kg, po qd administered with cycle of 3 days on, 4 days off for 30 days relative to control; type: functional; details: SJSA-1, po, read-out: TGI
In short: (§3)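 Nude mice bearing SJSA-1 osteosarcoma xenografts, n = 5 per group. Oral dosing in 20% HPBCD, given either intermittently (daily, 3 days on/4 days off) or continuously daily. Body weight was monitored against a vehicle control group.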

[7] = tested on: NCI-H460; test: Antiproliferative activity against human NCI-H460 cells expressing wild type p53 after 72 hrs by CellTitre-Glo assay; type: functional, cell-based; in short: as §1
[8] = tested on: A-375; test: Antiproliferative activity against human A375 cells expressing wild type p53 after 72 hrs by CellTitre-Glo assay; type: functional, cell-based; in short: as §1
[9] = molecular target: Cytochrome P450 2C9 (Homo sapiens, UniProt P11712); test: Inhibition of CYP2C9 (unknown origin); type: ADME
Cytochrome P450 2C9, sequence (P11712 whole entry): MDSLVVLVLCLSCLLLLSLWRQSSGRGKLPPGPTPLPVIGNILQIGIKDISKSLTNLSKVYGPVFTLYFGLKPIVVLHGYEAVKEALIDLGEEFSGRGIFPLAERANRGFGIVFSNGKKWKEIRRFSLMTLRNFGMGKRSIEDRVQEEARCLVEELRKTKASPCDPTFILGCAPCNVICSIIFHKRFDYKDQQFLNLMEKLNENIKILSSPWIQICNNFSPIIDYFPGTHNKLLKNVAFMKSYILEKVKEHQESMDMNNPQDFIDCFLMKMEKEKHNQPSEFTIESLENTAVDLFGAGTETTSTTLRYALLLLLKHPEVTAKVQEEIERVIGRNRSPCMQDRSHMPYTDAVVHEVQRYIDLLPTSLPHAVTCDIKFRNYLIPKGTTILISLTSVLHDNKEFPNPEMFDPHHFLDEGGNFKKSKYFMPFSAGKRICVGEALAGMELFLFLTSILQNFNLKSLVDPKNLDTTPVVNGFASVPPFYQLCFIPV

[10] = tested on: Mus musculus; test: Dose normalized AUC (0 to 24 hrs) in mouse at 1 mg/kg, po administered as single dose; type: ADME, organism-based; details: in vivo
In short: (§4)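 Single oral dose of 1 mg/kg. Vehicle was 20% HPBCD for mouse and 0.4% HPMC for dog and monkey. Plasma AUC over 0–24 h, dose-normalized, reported in μM·h.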

[11] = Fraction unbound in monkey plasma; type: ADME, cell-free, Macaca mulatta; details: rhesus monkey
[12] = tested on: DOHH-2; test: Antiproliferative activity against human DOHH2 cells expressing wild type p53 after 72 hrs by CellTitre-Glo assay; type: functional, cell-based; in short: as §1
[13] = tested on: A549; test: Antitumor activity against human A549 cells xenografted in nude mouse assessed as tumor growth inhibition at 100 mg/kg, po qd administered with cycle of 3 days on, 4 days off for 30 days coadministered with 20 mg/kg, ip once weekly paclitaxel relative to control; type: functional
In short: (§5)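 Mice bearing A549 NSCLC xenografts. The test agent was given orally, either daily or intermittently (daily for 3 days, then 4 days off). Paclitaxel was given at 20 mg/kg ip weekly, alone or in combination. Read-out was tumor growth inhibition.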

[14] = tested on: EOL1; test: Antiproliferative activity against human EOL-1 cells expressing wild type p53 after 72 hrs by CellTitre-Glo assay; type: functional, cell-based; in short: as §1
[15] = Fraction unbound in human plasma; type: ADME, cell-free
[16] = tested on: HCT-116; test: Selectivity ratio of IC50 for p53 null human H1299 cells to IC50 for human HCT116 cells expressing wild type p53; type: functional
In short: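 Ratio of two IC50s, each from a 72 h CellTiter-Glo viability assay. p53 coding-region status was confirmed by direct sequencing. The ratio is p53-mutant (SK-UT-1) or p53-null (H1299) IC50 divided by wild-type p53 (SJSA-1 or HCT116) IC50.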

[17] = tested on: ACHN; test: Antiproliferative activity against human ACHN cells expressing wild type p53 after 72 hrs by CellTitre-Glo assay; type: functional, cell-based; in short: as §1
[18] = tested on: LNCaP; test: Antiproliferative activity against human LNCAP cells expressing wild type p53 after 72 hrs by CellTitre-Glo assay; type: functional, cell-based; in short: as §1
[19] = tested on: SK-UT-1; test: Antiproliferative activity against human SK-UT-1 cells harboring mutant p53 after 72 hrs by CellTitre-Glo assay; type: functional, cell-based; details: SK-UT-1, 72 h; in short: as §2
[20] = Antitumor activity against human SJSA1 cells xenografted in nude mouse assessed as tumor growth inhibition at 50 mg/kg, po qd administered with cycle of 3 days on, 4 days off for 30 days relative to control; type: functional; details: SJSA-1, po, read-out: TGI; in short: as §3
[21] = tested on: Rhesus monkey; test: Dose normalized AUC (0 to 24 hrs) in monkey at 1 mg/kg, po administered as single dose; type: ADME, organism-based, Macaca mulatta; details: in vivo; in short: as §4
[22] = Antiproliferative activity against human SJSA1 cells expressing wild type p53 after 72 hrs by CellTitre-Glo assay; details: SJSA-1, 72 h
[23] = tested on: CWR22R; test: Antiproliferative activity against human 22Rv1 cells expressing wild type p53 after 72 hrs by CellTitre-Glo assay; type: functional, cell-based; in short: as §1
[24] = molecular target: hERG (KCNH2) (Homo sapiens, UniProt Q12809); test: Inhibition of human ERG at 6 uM relative to control
hERG (KCNH2), sequence (Q12809 whole entry): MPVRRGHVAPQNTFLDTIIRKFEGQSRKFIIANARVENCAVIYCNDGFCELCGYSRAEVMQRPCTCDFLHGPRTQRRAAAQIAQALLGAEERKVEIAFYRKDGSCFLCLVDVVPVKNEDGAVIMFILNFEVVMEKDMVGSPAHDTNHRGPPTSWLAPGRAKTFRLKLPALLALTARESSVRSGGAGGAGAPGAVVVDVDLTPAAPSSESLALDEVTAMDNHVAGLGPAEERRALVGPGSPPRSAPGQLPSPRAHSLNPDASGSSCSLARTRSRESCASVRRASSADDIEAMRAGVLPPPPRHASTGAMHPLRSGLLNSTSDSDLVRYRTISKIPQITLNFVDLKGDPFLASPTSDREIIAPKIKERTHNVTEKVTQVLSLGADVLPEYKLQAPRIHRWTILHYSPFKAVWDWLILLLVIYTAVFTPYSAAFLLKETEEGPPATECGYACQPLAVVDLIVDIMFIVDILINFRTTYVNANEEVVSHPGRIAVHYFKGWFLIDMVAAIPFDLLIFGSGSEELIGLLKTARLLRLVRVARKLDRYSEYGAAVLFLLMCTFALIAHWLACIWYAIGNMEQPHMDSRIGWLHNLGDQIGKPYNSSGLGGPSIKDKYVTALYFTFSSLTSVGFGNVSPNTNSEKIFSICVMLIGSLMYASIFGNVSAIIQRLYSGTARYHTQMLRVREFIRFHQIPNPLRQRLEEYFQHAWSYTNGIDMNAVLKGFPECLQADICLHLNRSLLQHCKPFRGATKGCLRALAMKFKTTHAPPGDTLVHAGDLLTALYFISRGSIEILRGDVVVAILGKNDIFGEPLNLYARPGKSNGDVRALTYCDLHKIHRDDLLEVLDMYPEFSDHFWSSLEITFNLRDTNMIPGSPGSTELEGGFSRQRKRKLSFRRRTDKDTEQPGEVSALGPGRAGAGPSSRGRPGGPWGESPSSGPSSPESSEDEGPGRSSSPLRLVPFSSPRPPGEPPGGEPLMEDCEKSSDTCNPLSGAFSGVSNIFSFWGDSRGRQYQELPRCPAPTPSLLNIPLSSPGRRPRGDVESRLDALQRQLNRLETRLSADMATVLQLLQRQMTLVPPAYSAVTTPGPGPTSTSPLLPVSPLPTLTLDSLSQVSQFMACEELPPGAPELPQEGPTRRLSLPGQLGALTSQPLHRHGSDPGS
In short: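 hERG inhibition measured by voltage clamp at 6 μM compound.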

[25] = tested on: A549; test: Antitumor activity against human A549 cells xenografted in nude mouse assessed as tumor growth inhibition at 200 mg/kg, po qd continuously for 30 days relative to control; type: functional; details: 720 h, read-out: TGI; in short: as §5
[26] = tested on: SJSA-1; test: Antitumor activity against human SJSA1 cells xenografted in nude mouse assessed as tumor growth inhibition at 100 mg/kg, po qd continuously for 30 days; type: functional, organism-based
In short: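 Nude mice bearing SJSA-1 osteosarcoma xenografts, 5 per group, dosed orally in 20% HPBCD. Schedules were either continuous daily or intermittent (3 days on, 4 days off), at 100 and 200 mpk. Tumor volume and body weight followed against a vehicle control group.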

[27] = molecular target: Tumour suppressor p53/oncoprotein Mdm2 (Homo sapiens, UniProt Q00987); test: Inhibition of human recombinant His-tagged MDM2 (1 to 118 residues) interaction with FAM-tagged p53-based peptide (unknown origin) incubated for 15 mins by fluorescence polarization assay; type: protein assay
Tumour suppressor p53/oncoprotein Mdm2, sequence (P04637 whole entry, the tested form may be a part): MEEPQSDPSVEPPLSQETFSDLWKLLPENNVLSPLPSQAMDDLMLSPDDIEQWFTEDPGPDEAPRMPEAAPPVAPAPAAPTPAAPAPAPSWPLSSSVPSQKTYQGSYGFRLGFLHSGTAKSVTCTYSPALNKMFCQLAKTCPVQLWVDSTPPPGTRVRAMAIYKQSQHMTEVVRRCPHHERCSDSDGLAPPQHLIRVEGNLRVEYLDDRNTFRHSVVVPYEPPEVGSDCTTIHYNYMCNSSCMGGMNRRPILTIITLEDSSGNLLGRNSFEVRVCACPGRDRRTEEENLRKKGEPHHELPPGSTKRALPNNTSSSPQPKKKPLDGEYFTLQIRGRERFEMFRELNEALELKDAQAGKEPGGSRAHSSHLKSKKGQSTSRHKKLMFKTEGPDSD
Tumour suppressor p53/oncoprotein Mdm2, sequence (Q00987 whole entry, the tested form may be a part): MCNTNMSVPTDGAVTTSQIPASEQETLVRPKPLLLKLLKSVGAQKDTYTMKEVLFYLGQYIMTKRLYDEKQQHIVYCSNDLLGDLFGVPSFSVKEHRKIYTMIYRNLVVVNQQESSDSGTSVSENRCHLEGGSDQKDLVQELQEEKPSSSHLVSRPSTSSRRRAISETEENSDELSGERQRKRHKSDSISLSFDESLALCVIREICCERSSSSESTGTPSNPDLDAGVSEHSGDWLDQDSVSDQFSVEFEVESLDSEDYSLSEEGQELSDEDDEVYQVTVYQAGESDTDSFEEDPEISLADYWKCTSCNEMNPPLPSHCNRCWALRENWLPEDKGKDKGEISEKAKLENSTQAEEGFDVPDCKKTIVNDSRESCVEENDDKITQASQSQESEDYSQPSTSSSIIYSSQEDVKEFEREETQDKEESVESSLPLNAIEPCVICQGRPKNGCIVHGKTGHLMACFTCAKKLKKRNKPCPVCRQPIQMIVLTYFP

[28] = Fraction unbound in dog plasma; type: ADME, cell-free, Canis lupus familiaris
[29] = molecular target: Cytochrome P450 2D6 (Homo sapiens, UniProt P10635); test: Inhibition of CYP2D6 (unknown origin); type: ADME
Cytochrome P450 2D6, sequence (P10635 whole entry): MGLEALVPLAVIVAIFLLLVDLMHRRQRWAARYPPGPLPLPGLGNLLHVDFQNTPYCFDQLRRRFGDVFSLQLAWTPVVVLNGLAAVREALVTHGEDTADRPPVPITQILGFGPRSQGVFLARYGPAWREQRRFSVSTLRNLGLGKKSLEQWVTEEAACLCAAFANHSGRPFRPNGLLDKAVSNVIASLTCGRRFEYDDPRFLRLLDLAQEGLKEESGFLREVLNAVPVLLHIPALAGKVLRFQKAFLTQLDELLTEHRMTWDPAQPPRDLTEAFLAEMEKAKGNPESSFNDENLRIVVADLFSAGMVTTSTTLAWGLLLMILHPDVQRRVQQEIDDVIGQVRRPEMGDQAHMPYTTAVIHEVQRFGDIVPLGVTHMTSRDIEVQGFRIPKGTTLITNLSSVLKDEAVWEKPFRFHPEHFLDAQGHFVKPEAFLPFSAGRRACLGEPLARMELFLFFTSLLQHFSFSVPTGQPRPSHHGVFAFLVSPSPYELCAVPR

[30] = tested on: ZR-75-1; test: Antiproliferative activity against human ZR-75-1 cells expressing wild type p53 after 72 hrs by CellTitre-Glo assay; type: functional, cell-based; in short: as §1
[31] = Fraction unbound in mouse plasma; type: ADME, cell-free
[32] = tested on: ML-2; test: Antiproliferative activity against human ML2 cells expressing wild type p53 after 72 hrs by CellTitre-Glo assay; type: functional, cell-based; in short: as §1
[33] = molecular target: Cytochrome P450 3A4 (Homo sapiens, UniProt P08684); test: Time dependent inhibition of CYP3A4 (unknown origin); type: ADME
Cytochrome P450 3A4, sequence (P08684 whole entry): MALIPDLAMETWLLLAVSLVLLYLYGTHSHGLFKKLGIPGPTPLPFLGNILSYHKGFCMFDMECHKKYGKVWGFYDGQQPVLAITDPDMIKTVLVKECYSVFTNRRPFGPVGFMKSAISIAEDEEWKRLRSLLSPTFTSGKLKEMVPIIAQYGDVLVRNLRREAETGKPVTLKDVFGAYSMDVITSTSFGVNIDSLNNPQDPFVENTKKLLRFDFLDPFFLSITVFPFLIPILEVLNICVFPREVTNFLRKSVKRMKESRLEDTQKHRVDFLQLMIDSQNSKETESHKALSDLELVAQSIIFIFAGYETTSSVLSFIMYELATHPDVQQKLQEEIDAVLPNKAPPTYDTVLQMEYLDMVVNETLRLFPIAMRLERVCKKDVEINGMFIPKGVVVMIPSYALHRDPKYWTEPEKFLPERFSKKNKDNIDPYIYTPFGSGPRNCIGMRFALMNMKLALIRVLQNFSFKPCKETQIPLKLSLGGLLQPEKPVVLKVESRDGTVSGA

[34] = tested on: NALM-6; test: Antiproliferative activity against human NALM6 cells expressing wild type p53 after 72 hrs by CellTitre-Glo assay; type: functional, cell-based; in short: as §1

For `CCC[C@H]1N(C(=O)c2cnccc2C(F)(F)F)CCC[C@@]1(Oc1csc(C(F)(F)F)c1)C(=O)N1CCN(c2ccccc2OCCCC(=O)O)CC1`, the Activity [1] was “Active”, the solubility [2] was 100 µM (≈ 75.7 µg/mL) and the IC50 [3] was greater than 50 µM. For the same compound, the Activity [4] was “Active”, the Activity [5] was “Non-toxic” and the inhibition in vivo at 200 mg/kg [6] was 49%. For the same compound, the Activity [7] was “Active”, the Activity [8] was “Active” and the IC50 [9] was greater than 50 µM. For the same compound, the AUC/dose [10] was 0.1 µM·h, the fraction unbound [11] was 0.05 and the Activity [12] was “Active”. The TGI [13] was 85%, the Activity [14] was “Active” and the fraction unbound [15] was 0.04. The “Ratio IC50” value [16] was greater than 500, the Activity [17] was “Active” and the Activity [18] was “Active”. It also gave an IC50 [19] greater than 50 µM, an inhibition in vivo at 50 mg/kg [20] of 92% and an AUC/dose [21] of 0.2 µM·h. For the same compound, the IC50 [22] was 0.08 µM, the Activity [23] was “Active” and the inhibition at 6 µM [24] was 20%. The inhibition in vivo at 200 mg/kg [25] was 75%, the TGI [26] was “Active” and the IC50 [27] was 0.007 µM. For the same compound, the fraction unbound [28] was 0.02, the IC50 [29] was greater than 50 µM and the Activity [30] was “Active”. For the same compound, the fraction unbound [31] was 0.03, the Activity [32] was “Active” and the TDI [33] was “Active”. The Activity [34] was “Active”.
